Data from ChEMBL document CHEMBL2046351, “Discovery of cyclic sulfone hydroxyethylamines as potent and selective β-site APP-cleaving enzyme 1 (BACE1) inhibitors: structure-based design and in vivo reduction of amyloid β-peptides” (J Med Chem, 2012).
pIC50: −log10 of the molar value.

Assays:
[1] = test system: MDR1 (human); test: Apparent permeability across MDCK cells expressing human MDR1 at 5 uM after 2 hrs by LC-MS analysis; format: ADME, cell-based, Canis lupus familiaris; conditions: dog
Method in brief: (§1)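 MDCK cells retrovirally transduced with human MDR1, seeded on transwells ≥3 days; bidirectional transport at 5 μM, 2 h, 37 °C, LC/MS quantitation. Papp = (dQ/dt)/(A·C0), A 0.11 cm2; ER = Papp B>A / Papp A>B. Means of at least three experiments.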

[2] = test system: MDR1 (human); test: Efflux ratio of permeability from basolateral to apical over apical to basolateral side of MDCK cells expressing human MDR1 at 5 uM after 2 hrs by LC/MS analysis; format: ADME, cell-based, Canis lupus familiaris; conditions: dog; method in brief: as §1
[3] = species on record: Homo sapiens; test: Selectivity index, ratio of IC50 for human recombinant CatD to IC50 for human recombinant BACE1
[4] = target: Cathepsin D (Homo sapiens, UniProt P07339); test: Inhibition of human recombinant CatD using Mca-GKPILFFRLK(DNP)-dR-NH2 as substrate after 1 hr by fluorescence analysis
Cathepsin D, sequence (P07339 65-162 limits assumed): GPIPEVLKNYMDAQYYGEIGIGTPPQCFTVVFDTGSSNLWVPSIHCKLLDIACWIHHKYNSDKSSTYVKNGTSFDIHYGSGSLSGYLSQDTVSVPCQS
Cathepsin D, sequence (P07339 169-412 limits assumed): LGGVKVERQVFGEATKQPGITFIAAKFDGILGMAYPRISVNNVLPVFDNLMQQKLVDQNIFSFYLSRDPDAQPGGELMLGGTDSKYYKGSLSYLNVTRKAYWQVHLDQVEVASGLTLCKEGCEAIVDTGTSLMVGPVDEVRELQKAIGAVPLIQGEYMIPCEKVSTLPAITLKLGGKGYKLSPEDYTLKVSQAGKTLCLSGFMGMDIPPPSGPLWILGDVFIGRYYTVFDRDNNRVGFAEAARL

[5] = target: T1, Beta-secretase 1 (Homo sapiens, UniProt P56817)
T1 sequence (P56817 whole entry): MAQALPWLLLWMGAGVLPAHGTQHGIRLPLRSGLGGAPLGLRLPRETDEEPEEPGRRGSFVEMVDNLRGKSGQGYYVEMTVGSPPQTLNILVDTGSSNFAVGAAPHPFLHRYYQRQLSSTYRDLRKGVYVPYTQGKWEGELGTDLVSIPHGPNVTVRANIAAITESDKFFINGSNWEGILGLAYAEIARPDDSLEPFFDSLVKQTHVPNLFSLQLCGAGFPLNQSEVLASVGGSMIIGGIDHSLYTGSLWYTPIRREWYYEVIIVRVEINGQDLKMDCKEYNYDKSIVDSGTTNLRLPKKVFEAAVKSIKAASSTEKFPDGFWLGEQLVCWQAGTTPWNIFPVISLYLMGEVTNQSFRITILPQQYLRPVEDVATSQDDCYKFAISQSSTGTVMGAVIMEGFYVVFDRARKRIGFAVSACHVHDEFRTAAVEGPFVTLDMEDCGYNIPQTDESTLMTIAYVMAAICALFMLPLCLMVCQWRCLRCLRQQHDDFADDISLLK

[6] = target: T1, Beta-secretase 1; test: Inhibition of human BACE-1 mediated amyloid beta 40 release in Chinese hamster CHO cells expressing human wild-type APP
[7] = Ratio of drug uptake in brain to blood in C57BL/6 mouse at 60 umol/kg, po dosed in carboxymethyl cellulose 0.5% w/v in water/Tween 80 (99.5/0.5, v/v) measured 1 hr post dosing by LC/MS/MS analysis; format: ADME, organism-based
Method in brief: (§2)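 Male C57BL/6 mice dosed by oral gavage, 10 mL/kg. Blood sampled 0.25, 0.5, 1, 2, 4, 6 h; brain at 1 and/or 4 h; n = 3 per time. Blood acetonitrile-precipitated, brain water-homogenized then precipitated; LC-MS/MS with weighted linear calibration.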

[8] = AUC (0 to infinity) in C57BL/6 mouse at 2 umol/kg, iv dosed in N-methyl pyrrolidone/blank plasma (10:90 v/v) by LC/MS/MS analysis; format: ADME, organism-based; parameters: dose 2 umol/kg, time infinity, route intravenous
Method in brief: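 Male C57BL/6 mice got a single injection into the saphenous vein under light anaesthesia at 5 mL/kg. Blood was taken at 5 and 30 min and 1, 2, 4, 6 and 8 h (n = 3 per time). Blood was extracted by acetonitrile precipitation and quantified by LC-MS/MS against a weighted linear calibration. AUC came from noncompartmental analysis with 1/Y weighting.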

[9] = AUC (0 to infinity) in C57BL/6 mouse at 30 umol/kg, po dosed in carboxymethyl cellulose 0.5% w/v in water/Tween 80 (99.5/0.5, v/v) by LC/MS/MS analysis; format: ADME, organism-based; parameters: dose 30 umol/kg, route oral, time infinity; conditions: in vivo
Method in brief: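 Male C57BL/6 mice were dosed by oral gavage at 10 mL/kg. Blood was sampled at 0.25, 0.5, 1, 2, 4 and 6 h postdose, extracted by acetonitrile precipitation and quantified by LC-MS/MS (typical LLOQ 0.4 ng/mL). AUCinf was obtained by noncompartmental analysis of concentration–time profiles, weighting 1/Y, with at least three terminal log-linear points.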

[10] = Drug uptake in C57BL/6 mouse blood at 60 umol/kg, po dosed in carboxymethyl cellulose 0.5% w/v in water/Tween 80 (99.5/0.5, v/v) measured 4 hrs post dosing by LC/MS/MS analysis; format: ADME, organism-based; conditions: read-out: Drug uptake; method in brief: as §2
[11] = Half life in C57BL/6 mouse at 2 umol/kg, iv dosed in N-methyl pyrrolidone/blank plasma (10:90 v/v) by LC/MS/MS analysis; format: ADME, organism-based
Method in brief: (§3)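 Male C57BL/6 mice, saphenous vein injection under light anesthesia, 5 mL/kg. Blood at 5, 30 min and 1, 2, 4, 6, 8 h; brain at 5 min, 1, 4, 8 h; n = 3/time. LC-MS/MS after acetonitrile precipitation (brain water-homogenized). Noncompartmental analysis, 1/Y weighting, terminal slope from ≥3 points.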

[12] = Oral bioavailability in C57BL/6 mouse at 30 umol/kg dosed in carboxymethyl cellulose 0.5% w/v in water/Tween 80 (99.5/0.5, v/v) by LC/MS/MS analysis; format: ADME, organism-based; conditions: in vivo
Method in brief: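 Oral gavage (10 mL/kg) to male C57BL/6 mice with iv reference segment (2 μmol/kg, NMP/blank plasma 10:90). Noncompartmental analysis of LC-MS/MS blood profiles, 1/Y weighting; %F = dose-normalized oral AUC / dose-normalized iv AUC × 100, assuming linear pharmacokinetics between doses.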

[13] = test system: Brain; test: Drug uptake in C57BL/6 mouse brain at 60 umol/kg, po dosed in carboxymethyl cellulose 0.5% w/v in water/Tween 80 (99.5/0.5, v/v) measured 4 hrs post dosing by LC/MS/MS analysis; format: ADME, organism-based; conditions: in vivo; method in brief: as §2
[14] = Blood clearance in C57BL/6 mouse at 2 umol/kg, iv dosed in N-methyl pyrrolidone/blank plasma (10:90 v/v) by LC/MS/MS analysis; format: ADME, organism-based; method in brief: as §3
[15] = Volume of distribution at steady state in C57BL/6 mouse at 2 umol/kg, iv dosed in N-methyl pyrrolidone/blank plasma (10:90 v/v) by LC/MS/MS analysis; format: ADME, organism-based; conditions: read-out: Vdss; method in brief: as §3
[16] = test system: Brain; test: Drug uptake in C57BL/6 mouse brain at 60 umol/kg, po dosed in carboxymethyl cellulose 0.5% w/v in water/Tween 80 (99.5/0.5, v/v) measured 1 hr post dosing by LC/MS/MS analysis; format: ADME, organism-based; conditions: in vivo; method in brief: as §2
[17] = Drug uptake in C57BL/6 mouse blood at 60 umol/kg, po dosed in carboxymethyl cellulose 0.5% w/v in water/Tween 80 (99.5/0.5, v/v) measured 1 hr post dosing by LC/MS/MS analysis; format: ADME, organism-based; conditions: read-out: Drug uptake; method in brief: as §2
[18] = Ratio of drug uptake in brain to blood in C57BL/6 mouse at 60 umol/kg, po dosed in carboxymethyl cellulose 0.5% w/v in water/Tween 80 (99.5/0.5, v/v) measured 4 hrs post dosing by LC/MS/MS analysis; format: ADME, organism-based; method in brief: as §2
[19] = Drug uptake in APP51/16 transgenic mouse blood at 180 umol/kg, po measured 4 hrs post dosing by LC/MS/MS analysis; format: ADME, organism-based; conditions: read-out: Drug uptake
Method in brief: (§4)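 APP51/16 transgenic mice given oral gavage (10 mL/kg); blood and forebrain taken at 4 h postdose. Blood extracted by acetonitrile precipitation; brain homogenized in water, then acetonitrile-precipitated. LC-MS/MS quantitation against weighted linear calibration of analyte/internal standard area ratio.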

[20] = test system: Mus musculus; test: Antialzheimer activity in APP51/16 transgenic mouse expressing human APP51/16Npa and mouse Thy1 assessed as reduction in brain C99 level reduction at 180 umol/kg, po measured 4 hrs post dosing; format: functional; parameters: scale not given: the % may be the effect or the level left
Method in brief: (§5)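 Hemizygous APP51/16 mice (human APP751 wild-type under murine Thy-1 cassette, C57BL/6 background) gavaged (10 mL/kg), decapitated at 4 h. Forebrain homogenized in TBS with protease inhibitors, 1% TX-100 extract, spun 100000 rpm 30 min 4 °C. Aβ40 by 6E10 electrochemiluminescence immunoassay against spiked nontransgenic extract standards; C99 by APP-C8 western blot, densitometry. Two-tailed Student's t test versus vehicle.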

[21] = test system: Mus musculus; test: Antialzheimer activity in APP51/16 transgenic mouse expressing human APP51/16Npa and mouse Thy1 assessed as reduction in amyloid beta (1 to 40) reduction at 180 umol/kg, po measured 4 hrs post dosing; format: functional; parameters: scale not given: the % may be the effect or the level left; method in brief: as §5
[22] = test system: Brain; test: Drug uptake in APP51/16 transgenic mouse brain at 180 umol/kg, po measured 4 hrs post dosing by LC/MS/MS analysis; format: ADME, organism-based; conditions: in vivo; method in brief: as §4
[23] = target: Cytochrome P450 3A4 (Homo sapiens, UniProt P08684); test: Inhibition of CYP3A4; format: ADME
Cytochrome P450 3A4, sequence (P08684 whole entry): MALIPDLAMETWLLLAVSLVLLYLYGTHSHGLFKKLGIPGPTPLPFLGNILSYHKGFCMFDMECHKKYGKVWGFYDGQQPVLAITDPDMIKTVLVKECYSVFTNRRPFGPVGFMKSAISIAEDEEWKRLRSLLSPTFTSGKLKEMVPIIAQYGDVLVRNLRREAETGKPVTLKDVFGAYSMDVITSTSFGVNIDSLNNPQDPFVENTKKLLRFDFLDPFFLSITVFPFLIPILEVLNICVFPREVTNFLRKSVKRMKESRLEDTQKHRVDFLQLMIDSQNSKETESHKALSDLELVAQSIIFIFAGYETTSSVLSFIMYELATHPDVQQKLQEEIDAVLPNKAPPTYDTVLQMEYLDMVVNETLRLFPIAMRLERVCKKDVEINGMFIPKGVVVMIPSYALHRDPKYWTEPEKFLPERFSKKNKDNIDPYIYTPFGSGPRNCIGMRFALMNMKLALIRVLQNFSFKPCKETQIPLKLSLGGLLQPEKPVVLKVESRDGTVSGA

Row | SMILES | Papp at 2 h, 5 µM [1] | efflux ratio at 2 h, 5 µM [2] | Ratio IC50 [3] | pIC50 [4] | pIC50 [5] | other results
1 | CC(C)(C)c1cccc(CN[C@H]2CS(=O)(=O)C[C@@H](Cc3cc(F)c(N)c(Br)c3)[C@@H]2O)c1 | 13 ×10⁻⁶ cm/s | 2 | 5 | 6.47 | 7.26 | 
2 | CCCN1CCC[C@@]12CCN([C@@H](C)C(=O)N[C@@H](Cc1ccccc1)[C@H](O)CNCc1cccc(C(C)C)c1)C2=O | 11 ×10⁻⁶ cm/s | 23 |  |  |  | pIC50 [6]: 8.00
3 | CCc1cc(C[C@@H]2CS(=O)(=O)C[C@H](NCc3cccc(C(C)(C)C)c3)[C@H]2O)cc(F)c1NC(C)=O | 17 ×10⁻⁶ cm/s | 41 | > 100 | 5.64 | 8.10 | 
4 | CC(C)(C)c1cccc(CN[C@H]2CS(=O)(=O)C[C@@H](Cc3ccc(N)c(Br)c3)[C@@H]2O)c1 | 13 ×10⁻⁶ cm/s | 2 | 5 | 6.14 | 6.85 | Kp at 1 h [7]: 0.5; AUC(0-inf) [8]: 4.09 µM·h; AUC(0-inf) [9]: 6.43 µM·h; concentration at 4 h [10]: 2.98 µM; half-life [11]: 4 h; bioavailability [12]: 10%; Drug uptake [13]: 1.92 nmol/g; clearance [14]: 8.1 mL/min/kg; Vd [15]: 1.6 L/kg; Drug uptake [16]: 2.17 nmol/g; concentration at 1 h [17]: 4.07 µM; Kp at 4 h [18]: 0.6
5 | CC(C)(C)c1cccc(CN[C@H]2CS(=O)(=O)C[C@@H](Cc3cc(F)c(N)c(OCC(F)F)c3)[C@@H]2O)c1 | 22 ×10⁻⁶ cm/s | 10 | > 100 | 6.17 | 8.22 | concentration at 4 h [19]: 12.2 µM; Activity [20]: 32%; Activity [21]: 18%; Drug uptake [22]: 2.1 nmol/g
6 | CCCOc1cc(C[C@@H]2CS(=O)(=O)C[C@H](NCc3cccc(C(C)(C)C)c3)[C@H]2O)ccc1N | 7 ×10⁻⁶ cm/s | 2 | > 100 | 5.28 | 7.35 | 
7 | CCOc1cc(C[C@@H]2CS(=O)(=O)C[C@H](NCc3cccc(C(C)(C)C)c3)[C@H]2O)cc(F)c1N | 18 ×10⁻⁶ cm/s | 3 | 40 | 5.99 | 7.62 | concentration at 4 h [19]: 9 µM; Activity [20]: 54%; Activity [21]: 34%; Drug uptake [22]: 3.1 nmol/g
8 | CC(C)(C)c1ccnc(CN[C@H]2CS(=O)(=O)C[C@@H](Cc3cc(F)c(N)c(OC(C(F)(F)F)C(F)(F)F)c3)[C@@H]2O)c1 | 38 ×10⁻⁶ cm/s | 17 |  | 5.51 | 7.17 | pIC50 [23]: 6.40
9 | COC[C@@H](Oc1cc(C[C@@H]2CS(=O)(=O)C[C@H](NCc3cccc(C(C)(C)C)c3)[C@H]2O)cc(F)c1N)C(F)(F)F | 13 ×10⁻⁶ cm/s |  |  | 6.60 |  | concentration at 4 h [19]: 7.3 µM; Activity [20]: 48%; Activity [21]: 31%; Drug uptake [22]: 1.9 nmol/g
10 | CC(C)(C)c1cccc(CN[C@H]2CS(=O)(=O)C[C@@H](Cc3ccc(N)c(F)c3)[C@@H]2O)c1 | 21 ×10⁻⁶ cm/s | 1 | 5 | 5.60 | 6.46 | 
11 | CC(C)(O)c1cccc(CN[C@H]2CS(=O)(=O)C[C@@H](Cc3cc(F)c(N)c(OC(C(F)(F)F)C(F)(F)F)c3)[C@@H]2O)c1 | 11 ×10⁻⁶ cm/s | 30 |  | 5.88 | 8.70 | pIC50 [23]: 5.68
